IEC-6 cytotox – cytotoxicity in IEC-6 intestinal epithelial cells, primary screen, cytotoxicity control for KLF5 inhibitor project, cell-based, luminescence; IEC-6 cytotoxicity, luminescence viability; inhibition, % at 5 µM; 0.78% of 290,000 active; in the data active = inhibition above about 22%;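 note: 0% = plate median of test compound wells and 100% = cytotoxic reference compound wells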
KLF5 inh – KLF5 expression inhibitors, primary screen, DLD-1 cells, luminescence; inhibition, % at 5 µM; 0.23% of 290,000 active; DLD-1 KLF5 promoter-luciferase reporter;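 active = inhibition above a per-plate limit of that plate's mean compound inhibition plus 3 SD, cut at about 60% in these data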;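 note: 0% = DMSO wells and 100% = LY294002 at 200 µM; higher means less KLF5 promoter-driven luciferase light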
Ba/F3 V617F tox – reduced viability of JAK2V617F-dependent Ba/F3 cells, primary screen, JAK2V617F inhibitor project, cell-based, Ba/F3 EpoR-JAK2V617F, luminescence | ATP luminescence | 1.1% of 220,000 active | inhibition, % at 5.6 µM | AID 1446, 2008;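 active = inhibition above the campaign mean plus 3 SD over all tested compounds, cut at about 24% in these data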;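 note: cytokine-independent growth of Ba/F3 cells driven by EpoR plus mutant JAK2; 0% = DMSO-treated cells and 100% = JAK inhibitor I control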
MT stabilizer – microtubule stabilizers in HeLa cells, primary screen, imaging, high-content imaging; HeLa tubulin immunostaining HCS, 24 h; share of cells brighter than vehicle mean+2SD; AID 2205, 2009; % tubulin-high responders, % at 10 µM; 0.83% of 200,000 active;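 active = plate Z-score above 3 for both tubulin-high and condensed-nucleus cell shares, with cell loss under 80%, at 10 µM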;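 note: anti alpha tubulin signal scored within the nucleus-defined area of each cell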
bCat nuc transl – modulators of beta-catenin nuclear translocation, primary screen, imaging, HeLa cells, immunofluorescence, high-content | nuclear translocation activity, % at 5 µM | 0.3% of 190,000 active | AID 1665, 2009;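 active = nuclear translocation activity above 50% at 5 µM, with a well cell count of 50 or more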;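 note: per-cell ratio of nuclear to cytoplasmic median beta-catenin stain intensity; plate controls were DMSO negative control for no effect and GSK-3 inhibitor IX positive control for full effect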
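Test system: human HeLa cells, native beta-catenin. Compound dosing: 5 µM primary single dose, 0.1% DMSO, 0.02–20 µM confirmation series. Incubation: compound exposure 24 h at 37°C. Detection: beta-catenin immunostaining with DAPI counterstain, 20x imaging, 6 fields/well. Read-out basis: Nuclear/cytoplasmic beta-catenin signal ratio, % activation.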
BaF3 tox – parental Ba/F3 cell viability inhibition, counter-screen for JAK2V617F inhibitor project, murine pro-B, CellTiter-Glo luminescence | CellTiter-Glo ATP luminescence | inhibition, % at 5.6 µM | 1.1% of 220,000 active;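 active = inhibition above a per-campaign cutoff, the mean inhibition of all tested compounds plus 3 SD, cut at about 27% in these data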;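 note: 0% = DMSO wells and 100% = JAK Inhibitor I control wells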
Starred values were filed as active, the others as inactive; nt = no result shown. Hits are enriched below; roughly 2.1% of the tested compounds scored in any of these assays.

SMILES | IEC-6 cytotox | KLF5 inh | Ba/F3 V617F tox | MT stabilizer | bCat nuc transl | BaF3 tox
COc1ccc(COc2cc(-c3cccc(OC)c3)nc3ccc(NC(=O)C(C)C)cc23)cc1 | 12 | 23 | 61* | 12 | nt | 70*
COc1ccc(NC(=O)c2nc[nH]c2C(=O)Nc2ccccc2C)cc1 | 5 | -7 | 2 | 54* | 80* | 1
CCOc1ccc2c(c1)OC(c1ccc(C)cc1)(C(F)(F)F)NC2=O (configuration not stated) | 42* | -7 | 58* | 6 | -2 | 51*
O=C(Nc1ccc(S(=O)(=O)N2CCOCC2)cc1)c1ccco1 | 0 | -52 | 1 | 3 | nt | 7
Cc1ccc(C2=NN(C(=S)Nc3ccccc3)C(c3ccco3)C2)cc1 (configuration not stated) | -3 | -37 | -3 | 2 | -2 | 7
CC(=O)N(C)c1ccc(OCC(O)Cn2c(C)nc3ccccc32)cc1 (configuration not stated) | 4 | -47 | 29* | 3 | -1 | 42*
COc1ccccc1NC(=S)N(Cc1ccco1)Cc1cc2cccc(C)c2[nH]c1=O | -1 | -4 | 7 | 4 | 5 | 7
COc1ccc(N2CC(C(=O)N/N=C/c3ccc([N+](=O)[O-])cc3)CC2=O)cc1 (configuration not stated) | -2 | -5 | 0 | 3 | -1 | 2
c1ccc(CC2CCN(c3ncnc4sccc34)CC2)cc1 | 7 | 16 | 37* | 2 | 2 | 44*
CCOc1ccccc1C1C2=C(COC2=O)Nc2cc3c(cc21)OCO3 (configuration not stated) | 91* | 63* | 83* | 7 | 2 | 74*
COc1ccc2c(c1)-c1nc(/N=C/c3c(O)ccc4ccccc34)sc1CC2 | -9 | -29 | -4 | 5 | 1 | 5
CCOC(=O)C(=NCC1CCCO1)NNc1cc(Cl)ccc1Cl (configuration not stated) | -1 | 4 | 0 | nt | 0 | -4
COC(=O)CNC(=O)COC(=O)/C=C/c1ccccc1[N+](=O)[O-] | -1 | -41 | -5 | 3 | -2 | -1
O=S(=O)(c1ccc2c(c1)OCCO2)N1CCN(c2ncnc3sccc23)CC1 | 9 | 11 | 44* | 5 | -2 | 78*
CC(C)(C)c1ccc(C(=O)N2CCN(c3ncccn3)CC2)cc1 | 0 | 3 | nt | nt | nt | nt
O=C(O)CCSc1nc2ccccc2n1-c1ccccc1 | 10 | -4 | nt | nt | nt | nt
COC(=O)c1cn(NC(=O)C2CCC(C)CC2)c(=O)c2ccccc12 (configuration not stated) | 6 | 24 | 4 | 4 | nt | 3
CN1CCN(c2ccc([N+](=O)[O-])cc2C(=O)c2ccccc2)CC1 | 1 | -5 | 3 | 16 | 5 | 5
COC(=O)C(Cc1ccc(OC(=O)c2ccc(C(F)(F)F)cc2)cc1)N1Cc2ccccc2C1=O (configuration not stated) | 8 | -35 | -1 | 2 | nt | 0
Clc1ccc(-c2nnc(-c3ccccc3)o2)cn1 | -5 | -134 | nt | nt | nt | nt
Cc1ccc2c(c1)C=CC(C)N2C(=O)c1ccccc1 (configuration not stated) | -4 | 7 | 1 | 5 | -2 | 1
CCOC(=O)C1=C(c2ccccc2)ON(C)C1c1ccccc1 (configuration not stated) | -1 | 2 | 26* | 4 | -2 | 39*
COc1ccc(N2CC(C(=O)N/N=C/c3ccc(C)cc3)CC2=O)cc1 (configuration not stated) | 16 | 21 | 7 | 21 | 54* | 5
COc1ccc(S(=O)(=O)Nc2cc3c4c(oc3c3ccccc23)CC(C)(C)CC4=O)cc1 | 2 | -2 | -2 | 20* | 1 | 5
CCCCC(=O)Nc1ccc(C(=O)N2CCC(C(=O)OCC)CC2)cc1 | 2 | -11 | -4 | 4 | nt | 38*
SMILES | IEC-6 cytotox | KLF5 inh | Ba/F3 V617F tox | MT stabilizer | bCat nuc transl | BaF3 tox
Oc1[nH]c2ccccc2c1N=Nc1nc(Nc2ccccc2)nc(N2CCOCC2)n1 | 1 | -17 | -1 | nt | 0 | -12
O=C(N/N=C/c1c[nH]c2ccccc12)c1ccc2c(c1)OCCO2 | 10 | -78 | -2 | nt | 19 | 1
Cc1ccc(C)c(OCC(=O)N/N=C/c2c(C)nn(-c3ccccc3)c2Cl)c1 | 3 | -26 | 5 | 21* | -2 | 5
Cc1n(C)c2cc(Cl)ccc2[n+]1Cc1ccccc1 | 3 | -15 | 56* | 2 | 0 | 94*
Cc1ncc([N+](=O)[O-])n1CC(=O)Nc1ccc(F)c(Cl)c1 | 1 | -23 | nt | nt | nt | nt
Cc1nn(-c2ccccc2)c(C)c1NC(=O)Cc1cccs1 | 0 | -5 | 4 | 2 | -2 | 11
